Measured values from paper PMC2882023 (The Journal of neuroscience : the official journal of the …, 2010).
Structures can show the parent of a compound that is named as a salt. Where two headings read alike, the source gives them in different places.

Experiments:
hP2X2/3 = target: T1, hP2X2/3 (Homo sapiens, UniProt P56373+Q9UBL9); assay type: cell-based; conditions: αβmeATP or ATP-evoked calcium flux, 1321N1 cells, n = 15
T1 sequence (Q9UBL9 1-471): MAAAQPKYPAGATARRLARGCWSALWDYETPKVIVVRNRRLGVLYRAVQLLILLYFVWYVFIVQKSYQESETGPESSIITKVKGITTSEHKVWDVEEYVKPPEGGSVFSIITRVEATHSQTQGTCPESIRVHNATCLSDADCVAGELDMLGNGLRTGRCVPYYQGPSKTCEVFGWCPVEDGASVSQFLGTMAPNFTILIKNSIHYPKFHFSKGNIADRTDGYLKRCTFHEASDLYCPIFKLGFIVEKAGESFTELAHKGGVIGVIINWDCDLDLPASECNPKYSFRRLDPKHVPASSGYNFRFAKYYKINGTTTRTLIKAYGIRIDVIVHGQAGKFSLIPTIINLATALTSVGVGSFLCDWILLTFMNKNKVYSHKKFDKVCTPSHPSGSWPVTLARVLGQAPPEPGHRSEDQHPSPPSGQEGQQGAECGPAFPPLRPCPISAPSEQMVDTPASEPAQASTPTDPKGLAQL
T1 sequence (P56373 1-397): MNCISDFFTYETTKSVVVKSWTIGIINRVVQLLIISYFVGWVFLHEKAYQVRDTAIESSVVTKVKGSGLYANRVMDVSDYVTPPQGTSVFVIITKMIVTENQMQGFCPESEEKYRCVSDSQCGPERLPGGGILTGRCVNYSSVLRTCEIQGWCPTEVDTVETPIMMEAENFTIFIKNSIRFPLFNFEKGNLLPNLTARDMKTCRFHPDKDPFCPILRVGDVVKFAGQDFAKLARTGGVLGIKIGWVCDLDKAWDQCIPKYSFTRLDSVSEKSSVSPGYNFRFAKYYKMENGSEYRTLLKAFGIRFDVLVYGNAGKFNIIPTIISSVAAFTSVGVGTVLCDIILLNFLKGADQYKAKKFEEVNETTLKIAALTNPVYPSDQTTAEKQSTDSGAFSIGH
In short: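 Cytosolic calcium flux was read in Fluo-3-loaded 1321N1 astrocytoma cells transfected with cloned human P2X2/3 receptors. Flux was evoked by αβmeATP or ATP, at an agonist level set per receptor subtype, with test compound present. Inhibition was expressed as pIC50 ± SEM from 15 determinations.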

other P2X receptors = experiment: calcium flux selectivity over other P2X receptors; assay type: cell-based; conditions: up to a concentration of 10 μM
In short: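 Off-target P2X subtypes were tested in Fluo-3-loaded CHOK1 cells (recombinant human P2X1, human P2X4, rat P2X5 or human P2X7) and 1321N1 astrocytoma cells (cloned human P2X2). Intracellular calcium flux was evoked by αβmeATP or ATP, at a level varied by subtype, with test compound present. pIC50 was derived with n = 3 per receptor.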

[1] = tested on: micturition reflex contractions; assay type: in vivo, Sprague-Dawley rats; conditions: i.t.; for intercontraction interval (ICI): anaesthetized rats, mean ± SEM; for intercontraction interval (ICI), extent of prolongation over the dose range: across the doses tested
In short: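 Urethane-anaesthetised (1.2 g/kg i.p.) adult female rats, 200–280 g, with an intrathecal catheter tip at L1 placed ≥1 d earlier. Ureters and urethral orifice ligated. Bladder saline-infused at 100 μl/min to micturition threshold, then 3–5 μl/min. After ≥10 min stable baseline, vehicle (saline or 5% DMSO/saline), then escalating i.t. doses (10 μl + 10 μl saline flush, ≥8 min apart). ICI from intravesical pressure; n = 5–15; repeated-measures ANOVA/Bonferroni.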

[2] = tested on: pERK-positive cells in L6 spinal cord; experiment: spinal ERK activation; assay type: in vivo, Sprague-Dawley rats; conditions: 300 nmol, i.t., 10 min before 1% acetic acid intravesically; n = 4
In short: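 Separate experiment in urethane-anaesthetised bladder-cannulated female rats: ≥1 h post-cannulation, i.t. test compound (300 nmol) or 5% DMSO; 10 min later, 700 μl 1% acetic acid intravesically for 2 min (sham: vehicle, no acid, 12 min). Perfusion-fixed (4% paraformaldehyde/picric acid); 20 μm L6 cryosections. Anti-phospho-p44/42 (Thr202/Tyr204) staining with tyramide amplification and FITC. Four rats/group, three sections each, blind counting; one-way ANOVA/Tukey.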

[3] = tested on: 75 receptors, channels, enzymes, and transporters; experiment: Cerep screen of 75 receptors, channels, enzymes and transporters; assay type: binding; conditions: 10 μM, 75 targets
more than 100 kinases = experiment: Ambit kinase screen; assay type: binding; conditions: 10 μM
P2X3 = conditions: ref Gever et al., 2006; Carter et al., 2009; cited from earlier work
P2X2/3 = conditions: ref Gever et al., 2006; Carter et al., 2009; cited from earlier work
P2X1 = conditions: ref Gever et al., 2006; Carter et al., 2009; cited from earlier work
[4] = ref Wu et al. 2004; cited from earlier work

SMILES | intercontraction interval (ICI) ([1]; 10 nmol) [min] | intercontraction interval (ICI), extent of prolongation over the dose range [1] | pIC50 at P2X3 (P2X3) | pIC50 at P2X2/3 (P2X2/3) | intercontraction interval (ICI) ([1]; 1 nmol) [min] | further results
C#Cc1cc(Oc2cnc(N)nc2N)c(C(C)C)cc1OC [AF-792] |  |  |  |  |  | pIC50 ± SEM (hP2X2/3): 7.94 ± 0.08; inhibition at other P2X receptors (other P2X receptors): no inhibition; intercontraction interval (ICI) ([1]; 100 nmol): 8.00 ± 1.67 min; intercontraction interval (ICI) ([1]; 300 nmol): 9.33 ± 2.50 min; number of pERK-positive cells in L6 spinal cord segment [2]: 43.0 ± 9.6 cells/ section; inhibition of radioligand binding or function [3]: little or no inhibition; inhibition of radioligand binding or function (more than 100 kinases): little or no inhibition
Cc1nc(N=Nc2ccc(S(=O)(=O)O)cc2S(=O)(=O)O)c(COP(=O)(O)O)c(C=O)c1O [PPADs, pyridoxal-phosphate-6-azophenyl-2′,4′,-disulphonic acid] | 3.50 ± 1.15 | more than 2 min | 6 | 6 |  | 
Nc1ncnc2c1ncn2[C@@H]1O[C@H](COP(=O)(O)OP(=O)(O)OP(=O)(O)O)[C@H]2OC3(O[C@H]21)C([N+](=O)[O-])=CC(=[N+]([O-])[O-])C=C3[N+](=O)[O-] (some centres unmarked) [TNP-ATP, 2′,3′-O-(2,4,6-trinitrophenyl) adenosine 5′-triphosphate monolithium trisodium salt] | 4.28 ± 1.21 |  | 9 | 8.4 | 4.64 ± 1.30 | pIC50 at P2X1 (P2X1): 8.22
O=C(O)c1cc(C(=O)O)c(C(=O)N(Cc2cccc(Oc3ccccc3)c2)[C@H]2CCCc3ccccc32)cc1C(=O)O [A-317491] |  |  |  |  |  | CNS permeability [4]: negligible CNS permeability
Nc1ncnc2c1ncn2[C@@H]1O[C@H](COP(=O)(O)CP(=O)(O)OP(=O)(O)O)[C@@H](O)[C@H]1O [αβmeATP, α,β-methylene-ATP] |  | up to 10 min |  |  | 8.45 ± 2.48 | lowest significant dose for prolonging the ICI [1]: 1 nmol
